Source: ChEMBL document CHEMBL1122333, “Synthesis and biological activities of the Z isomers of carbapenem antibiotics” (J Med Chem, 1983)

Experiments:
Klebsiella pneumoniae [1] = test: Tested for minimum inhibitory concentration against Klebsiella pneumoniae TN1655 on ampicillin at a concentration of 0.1 ug/mL into the agar plate; format: functional
Klebsiella pneumoniae [2] = test: Tested for beta-lactamase inhibitory activity of the 5,6-cis-carbapenem antibiotic on penicillinase against Klebsiella pneumoniae TN1698; format: functional, organism-based; details: for IC50: Klebsiella pneumoniae, read-out: I50
Staphylococcus aureus [3] = test: Tested for minimum inhibitory concentration against Staphylococcus aureus 1840 on ampicillin at a concentration of 0.1 ug/mL into the agar plate; format: functional
[4] = (§1) Half-life of 10% mouse kidney homogenate is tested; format: ADME; details: 10% mouse kidney homogenate
Procedure, shortened: (§2)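 Carbapenem at 50 μg/mL incubated in 10% mouse kidney homogenate at 30 °C to assess stability to mouse renal enzyme(s).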

Serratia marcescens [5] = test: Tested for minimum inhibitory concentration against Serratia marcescens 12648 on cefotiam at a concentration of 0.1 ug/mL into the agar plate
Escherichia coli [6] = test: Tested for inhibition of intraperitoneal infection against Escherichia coli O-111; format: functional
Procedure, shortened: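 Protection assay run in Slc:ICR mice. ED50 was calculated by the Reed and Muench method from survival recorded 5 days after infection.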

Proteus vulgaris [7] = test: beta-lactamase inhibitory activity of the 5,6-cis-carbapenem antibiotic on cephalosporinase against Proteus vulgaris GN4413; format: functional, organism-based; details: for IC50: Proteus vulgaris, read-out: I50
Staphylococcus aureus [8] = test: Tested for beta-lactamase inhibitory activity of the 5,6-cis-carbapenem antibiotic on penicillinase against Staphylococcus aureus 1840; format: functional, organism-based; details: read-out: I50
Serratia marcescens [9] = test: beta-lactamase inhibitory activity of the 5,6-cis-carbapenem antibiotic on cephalosporinase against Serratia marcescens TN81; format: functional, organism-based, serratia marcesc; details: for IC50: Serratia marcescens, read-out: I50
Proteus vulgaris [10] = test: Tested for minimum inhibitory concentration against Proteus vulgaris GN4815 on cefotiam at a concentration of 0.1 ug/mL into the agar plate
Proteus vulgaris [11] = test: Minimum inhibitory concentration against Proteus vulgaris GN4815 on cefotiam at a concentration of 0.1 ug/mL into the agar plate
Serratia marcescens [12] = test: Tested for minimum inhibitory concentration against Serratia marcescens IFO 12648; format: functional
Procedure, shortened: (§3)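 Agar dilution MIC on Trypticase soy agar. Each plate was inoculated with one loopful of a 10^8 cfu/mL bacterial suspension.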

Escherichia coli [13] = test: Tested for minimum inhibitory concentration against Escherichia coli O-111; format: functional
Procedure, shortened: (§4)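 MIC by agar dilution on Trypticase soy agar. Inoculum was one loopful of a 10^8 cfu/mL bacterial suspension.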

Proteus vulgaris [14] = test: Tested for minimum inhibitory concentration against Proteus vulgaris IFO 3988; format: functional; procedure, shortened: as §4
[15] = test system: Acinetobacter calcoaceticus; test: Minimum inhibitory concentration against Acinetobacter calcoacet IFO 13006; format: functional; procedure, shortened: as §4
Pseudomonas aeruginosa = test: Tested for minimum inhibitory concentration against Pseudomonas aeruginosa IFO 3455; format: functional; procedure, shortened: as §3
Proteus vulgaris [16] = test: tested for minimum inhibitory concentration against Proteus vulgaris GN4815 on cefotiam at a concentration of 0.1 ug/mL into the agar plate
Klebsiella pneumoniae [17] = test: Tested for minimum inhibitory concentration against Klebsiella pneumoniae TN1655 on ampicillin at a concentration of 0.1 ug/mL into the agar plate
[18] = tested for minimum inhibitory concentration against […] 12486 on ampicillin at a concentration of 0.1 ug/mL into the agar plate; format: functional
Citrobacter freundii = test: Tested for minimum inhibitory concentration against […] IFO 12681; format: functional; procedure, shortened: as §3
Klebsiella pneumoniae [19] = test: Tested for minimum inhibitory concentration against Klebsiella pneumoniae DT; format: functional; procedure, shortened: as §3
Morganella morganii = test: Tested for minimum inhibitory concentration against […] IFO 3168; format: functional; procedure, shortened: as §3
Proteus mirabilis = test: Tested for minimum inhibitory concentration against […] IFO 3849; format: functional; procedure, shortened: as §3
Enterobacter cloacae = test: Tested for minimum inhibitory concentration against […] IFO 12937; format: functional; procedure, shortened: as §3
Escherichia coli [20] = test: Tested for minimum inhibitory concentration against Escherichia coli T-7; format: functional; procedure, shortened: as §3
Staphylococcus aureus [21] = test: Tested for minimum inhibitory concentration against Staphylococcus aureus 308 A-1; format: functional; procedure, shortened: as §3
Mus musculus = species on record: Mus musculus; test: as §1; format: ADME; details: in vitro; procedure, shortened: as §2
[22] = Escherichia coli, ip, read-out: ED50
[23] = Acinetobacter calcoaceticus, IFO 13006, read-out: MIC
[24] = Pseudomonas aeruginosa, IFO 3455, read-out: MIC

Structure (SMILES) | MIC (Klebsiella pneumoniae [1]) [µg/mL] | IC50 (Klebsiella pneumoniae [2]) [ng/mL] | MIC (Staphylococcus aureus [3]) [µg/mL] | half-life [4] [min] | MIC (Serratia marcescens [5]) [µg/mL] | ED50 (Escherichia coli [6]; [22]) [mg/kg] | IC50 (Proteus vulgaris [7]) [ng/mL] | IC50 (Staphylococcus aureus [8]) [µg/mL] | IC50 (Serratia marcescens [9]) [ng/mL] | MIC (Proteus vulgaris [11]) [µg/mL] | also measured
CC(=O)[N-]/C=C/SC1=C(C(=O)[O-])N2C(=O)[C@@H](C(C)O)[C@H]2C1.[Na+].[Na+] (some centres undefined) | 100 | 320 | 1.56 | 40 | 25 | 17.7 | 1500 | 0.065 | 1.1 | – | MIC (Proteus vulgaris [10]): 400 µg/mL
CC(=O)N/C=C/[S+]([O-])C1=C(C(=O)[O-])N2C(=O)[C@@H](C(C)(C)OS(=O)(=O)[O-])[C@H]2C1.[Na+].[Na+] (some centres undefined) | 6.25 | 5.2 | – | 37 | 6.25 | > 100 | 0.37 | 0.21 | – | 1.56 | MIC (Serratia marcescens [12]; Serratia marcescens, IFO 12648, read-out: MIC): 12.5 µg/mL; I50 (Serratia marcescens [9]): 55 ng/mL
CC(=O)N/C=C\SC1=C(C(=O)[O-])N2C(=O)[C@@H](C(C)(C)O)[C@H]2C1.[Na+] | 100 | 220 | 12.5 | 19 | 12.5 | > 50 | 17 | – | 5.3 | 25 | –
CC(=O)N/C=C/SC1=C(C(=O)[O-])N2C(=O)[C@@H](C(C)O)[C@H]2C1.[Na+] (some centres undefined) | – | – | – | 12 | – | > 50 | – | – | – | – | MIC (Escherichia coli [13]; Escherichia coli, read-out: MIC): 0.39 µg/mL; MIC (Proteus vulgaris [14]; Proteus vulgaris, IFO 3988, read-out: MIC): 3.13 µg/mL; MIC [15, 23]: 3.13 µg/mL; MIC (Pseudomonas aeruginosa; [24]): 100 µg/mL
CC(=O)N/C=C/SC1=C(C(=O)[O-])N2C(=O)[C@@H](C(C)OS(=O)(=O)[O-])[C@H]2C1.[Na+].[Na+] (some centres undefined) | – | – | – | 21 | – | > 50 | – | – | – | – | MIC (Pseudomonas aeruginosa; [24]): 3.13 µg/mL
CC(=O)N/C=C/SC1=C(C(=O)[O-])N2C(=O)[C@@H](C(C)(C)OS(=O)(=O)[O-])[C@H]2C1.[Na+].[Na+] | – | – | – | 7 | – | > 50 | – | – | – | – | –
CC(=O)N/C=C\[S+]([O-])C1=C(C(=O)[O-])N2C(=O)[C@@H](C(C)O)[C@H]2C1.[Na+] (some centres undefined) | – | 2.4 | 6.25 | – | – | – | 19 | 0.00055 | 0.29 | – | MIC (Proteus vulgaris [16]): 400 µg/mL; MIC (Klebsiella pneumoniae [17]): 100 µg/mL
CC(=O)N/C=C\SC1=C(C(=O)[O-])N2C(=O)[C@@H](C(C)OS(=O)(=O)[O-])[C@H]2C1.[Na+].[Na+] (some centres undefined) | 25 | 1.8 | – | 42 | – | > 50 | 0.35 | 0.014 | 1 | 1.56 | MIC [18]: 12.5 µg/mL
CC(=O)N/C=C\[S+]([O-])C1=C(C(=O)[O-])N2C(=O)[C@@H](C(C)OS(=O)(=O)[O-])[C@H]2C1.[Na+].[Na+] (some centres undefined) | – | 0.08 | 50 | – | 25 | – | 0.16 | 0.0034 | 0.34 | 50 | –
CC(=O)N/C=C\SC1=C(C(=O)[O-])N2C(=O)[C@@H](C(C)(C)OS(=O)(=O)[O-])[C@H]2C1.[Na+].[Na+] | 50 | 28 | 50 | 19 | 25 | > 50 | 3.8 | 1 | 51 | 1.56 | –
CC(=O)N/C=C\[S+]([O-])C1=C(C(=O)[O-])N2C(=O)[C@@H](C(C)(C)OS(=O)(=O)[O-])[C@H]2C1.[Na+].[Na+] (some centres undefined) | 3.13 | 1 | 50 | – | 12.5 | > 50 | 0.55 | 0.24 | 18 | 0.78 | –
CC(=O)N/C=C/SC1=C(C(=O)[O-])N2C(=O)[C@@H](C(C)(C)O)[C@H]2C1.[Na+] | – | – | – | 8 | – | > 50 | – | – | – | – | –
CC(=O)N/C=C/[S+]([O-])C1=C(C(=O)[O-])N2C(=O)[C@@H](C(C)(C)O)[C@H]2C1.[Na+] (stereo in doubt; 2) | – | – | – | – | – | – | – | – | – | – | MIC (Escherichia coli [13]): <0.1 µg/mL; MIC (Citrobacter freundii): 0.2 µg/mL; MIC (Proteus vulgaris [14]): 3.13 µg/mL; ED50 (Escherichia coli [6]): 20 mg/kg
CC(=O)N/C=C\[S+]([O-])C1=C(C(=O)[O-])N2C(=O)[C@@H](C(C)(C)O)[C@H]2C1.[Na+] (stereo in doubt; 11) | 3.13 | – | 6.25 | – | 12.5 | – | – | – | – | – | MIC (Escherichia coli [13]): <0.1 µg/mL; MIC (Klebsiella pneumoniae [19]): 3.13 µg/mL; I50 (Klebsiella pneumoniae [2]): 3.8 ng/mL; MIC (Proteus vulgaris [14]): 25 µg/mL; MIC (Morganella morganii): 12.5 µg/mL; MIC [15, 23]: 50 µg/mL; I50 (Proteus vulgaris [7]): 1.1 ng/mL; MIC (Serratia marcescens [12]): 3.13 µg/mL; I50 (Serratia marcescens [9]): 0.34 ng/mL; MIC (Proteus mirabilis): 12.5 µg/mL
CC(=O)N/C=C/[S+]([O-])C1=C(C(=O)[O-])N2C(=O)[C@@H](C(C)(C)O)[C@H]2C1.[Na+] (stereo in doubt; 20) | – | 80 | – | – | – | 28.1 | 2.8 | 0.54 | 0.78 | – | MIC (Citrobacter freundii): 3.13 µg/mL; MIC (Enterobacter cloacae): 25 µg/mL; MIC (Proteus vulgaris [14]): 12.5 µg/mL; MIC (Morganella morganii): 25 µg/mL; MIC [15]: 12.5 µg/mL; MIC (Escherichia coli [20]): 25 µg/mL; MIC (Proteus mirabilis): 12.5 µg/mL; MIC (Staphylococcus aureus [21]): 3.13 µg/mL; MIC (Pseudomonas aeruginosa): 25 µg/mL
CC(=O)N/C=C\[S+]([O-])C1=C(C(=O)[O-])N2C(=O)[C@@H](C(C)(C)O)[C@H]2C1.[Na+] (stereo in doubt; 22) | – | – | – | – | – | – | – | 0.59 | – | – | MIC (Citrobacter freundii): 12.5 µg/mL; MIC (Klebsiella pneumoniae [19]): 12.5 µg/mL; I50 (Klebsiella pneumoniae [2]): 110 ng/mL; T1/2 (Mus musculus): > 250 min; MIC (Enterobacter cloacae): 50 µg/mL; MIC (Proteus vulgaris [14]): 100 µg/mL; MIC (Morganella morganii): 100 µg/mL; I50 (Proteus vulgaris [7]): 14 ng/mL; MIC (Escherichia coli [20]): 25 µg/mL; MIC (Serratia marcescens [12]): 25 µg/mL; I50 (Serratia marcescens [9]): 3.3 ng/mL; MIC (Proteus mirabilis): 50 µg/mL; MIC (Staphylococcus aureus [21]): 3.13 µg/mL
